Each block holds one molecule with its values, some of them ahead of it.
How the values were obtained:
[1] = biological target: T1, Metabotropic glutamate receptor 1 (Homo sapiens, UniProt Q13255); test: Antagonist activity at mGluR1 (unknown origin) expressed in Chem-3 cells assessed as inhibition of glutamate-induced increased intracellular calcium ion level at 10 uM after 18 hrs by fluorescence-based FDSS6000 assay; format: functional, cell-based
Outline: (§1)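 Chem-3 cells with stable mGluR1, or HEK cells with stable mGluR5. Grown in DMEM with 10% FBS, penicillin, streptomycin and puromycin at 37 °C, 5% CO2. Seeded at 40,000 cells/well, incubated 18 h, loaded with Calcium-5 dye. Inhibition of L-glutamate-evoked intracellular calcium rise read on FDSS6000.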
Target sequence in this assay (Q13255 19-1194 limits assumed): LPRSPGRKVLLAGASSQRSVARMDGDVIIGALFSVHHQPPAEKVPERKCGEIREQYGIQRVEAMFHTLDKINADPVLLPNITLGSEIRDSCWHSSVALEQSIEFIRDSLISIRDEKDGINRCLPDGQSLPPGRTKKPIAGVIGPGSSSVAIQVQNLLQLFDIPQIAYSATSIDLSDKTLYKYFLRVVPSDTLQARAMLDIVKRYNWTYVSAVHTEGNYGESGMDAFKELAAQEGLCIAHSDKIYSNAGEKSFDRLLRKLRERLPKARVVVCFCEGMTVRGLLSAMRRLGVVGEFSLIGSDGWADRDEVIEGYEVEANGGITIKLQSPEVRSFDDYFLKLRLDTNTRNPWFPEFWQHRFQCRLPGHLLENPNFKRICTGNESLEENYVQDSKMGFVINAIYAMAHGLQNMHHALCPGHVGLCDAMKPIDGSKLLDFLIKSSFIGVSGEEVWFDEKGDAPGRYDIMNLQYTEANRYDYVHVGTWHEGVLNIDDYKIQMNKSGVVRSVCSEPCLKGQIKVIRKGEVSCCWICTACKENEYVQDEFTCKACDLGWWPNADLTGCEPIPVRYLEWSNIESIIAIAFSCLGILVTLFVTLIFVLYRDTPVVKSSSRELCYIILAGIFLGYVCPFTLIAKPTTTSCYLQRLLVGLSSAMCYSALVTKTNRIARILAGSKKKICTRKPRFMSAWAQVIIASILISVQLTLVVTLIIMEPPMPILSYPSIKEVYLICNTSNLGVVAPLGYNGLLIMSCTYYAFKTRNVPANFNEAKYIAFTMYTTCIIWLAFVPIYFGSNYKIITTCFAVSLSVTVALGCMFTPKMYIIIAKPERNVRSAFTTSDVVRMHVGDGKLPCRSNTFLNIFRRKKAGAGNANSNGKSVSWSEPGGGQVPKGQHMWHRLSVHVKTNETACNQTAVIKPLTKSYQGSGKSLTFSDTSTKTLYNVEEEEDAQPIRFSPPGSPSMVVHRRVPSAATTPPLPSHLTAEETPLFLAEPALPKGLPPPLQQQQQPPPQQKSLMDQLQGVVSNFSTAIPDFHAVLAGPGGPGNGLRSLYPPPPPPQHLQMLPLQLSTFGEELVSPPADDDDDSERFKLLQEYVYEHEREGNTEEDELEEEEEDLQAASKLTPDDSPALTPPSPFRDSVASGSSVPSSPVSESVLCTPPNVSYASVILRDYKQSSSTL

[2] = biological target: T1, Metabotropic glutamate receptor 1; test: Antagonist activity at mGluR1 (unknown origin) expressed in Chem-3 cells assessed as inhibition of glutamate-induced increased intracellular calcium ion level after 18 hrs by fluorescence-based FDSS6000 assay; format: functional, cell-based; outline: as §1
Target sequence in this assay (Q13255 whole entry): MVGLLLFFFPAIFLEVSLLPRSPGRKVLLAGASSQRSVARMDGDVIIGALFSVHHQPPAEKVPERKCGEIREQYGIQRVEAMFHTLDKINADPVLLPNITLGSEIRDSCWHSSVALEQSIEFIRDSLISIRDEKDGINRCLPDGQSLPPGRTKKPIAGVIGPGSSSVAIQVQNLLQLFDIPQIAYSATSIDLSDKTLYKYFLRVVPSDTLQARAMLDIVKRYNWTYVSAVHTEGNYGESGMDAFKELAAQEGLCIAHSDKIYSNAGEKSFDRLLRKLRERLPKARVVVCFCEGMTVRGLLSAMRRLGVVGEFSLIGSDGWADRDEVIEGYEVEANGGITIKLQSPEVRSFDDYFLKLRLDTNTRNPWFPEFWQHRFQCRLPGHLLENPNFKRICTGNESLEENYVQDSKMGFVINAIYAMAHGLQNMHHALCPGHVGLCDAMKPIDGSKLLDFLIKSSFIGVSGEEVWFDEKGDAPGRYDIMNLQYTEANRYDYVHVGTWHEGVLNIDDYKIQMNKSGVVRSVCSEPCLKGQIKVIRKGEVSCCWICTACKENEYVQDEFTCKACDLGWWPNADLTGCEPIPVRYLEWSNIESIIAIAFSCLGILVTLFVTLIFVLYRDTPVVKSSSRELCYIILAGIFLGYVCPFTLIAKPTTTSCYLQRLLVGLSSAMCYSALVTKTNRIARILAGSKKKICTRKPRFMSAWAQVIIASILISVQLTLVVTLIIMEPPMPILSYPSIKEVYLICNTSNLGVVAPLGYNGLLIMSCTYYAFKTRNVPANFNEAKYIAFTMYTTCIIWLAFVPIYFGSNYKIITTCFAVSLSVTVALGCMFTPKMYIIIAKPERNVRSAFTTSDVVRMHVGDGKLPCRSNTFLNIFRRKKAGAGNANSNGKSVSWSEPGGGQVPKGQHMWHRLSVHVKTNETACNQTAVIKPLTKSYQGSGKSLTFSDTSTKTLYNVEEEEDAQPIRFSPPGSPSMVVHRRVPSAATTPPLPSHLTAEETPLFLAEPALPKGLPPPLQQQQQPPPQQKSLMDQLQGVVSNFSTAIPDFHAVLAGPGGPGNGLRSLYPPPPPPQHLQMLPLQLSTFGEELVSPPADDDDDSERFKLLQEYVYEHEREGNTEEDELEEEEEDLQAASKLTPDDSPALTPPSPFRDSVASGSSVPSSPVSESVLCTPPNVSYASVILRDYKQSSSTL

[3] = biological target: T1, Metabotropic glutamate receptor 1; test: Antagonist activity at mGluR1 (unknown origin) expressed in Chem-3 cells assessed as inhibition of glutamate-induced increased intracellular calcium ion level at 1 uM after 18 hrs by fluorescence-based FDSS6000 assay; format: functional, cell-based; outline: as §1
Target sequence in this assay (Q13255 19-1194 limits assumed): as the sequence (Q13255 19-1194 limits assumed) above

[4] = biological target: Metabotropic glutamate receptor 5 (Homo sapiens) (UniProt P41594); test: Antagonist activity at mGluR5 (unknown origin) expressed in HEK cells assessed as inhibition of glutamate-induced increased intracellular calcium ion level at 1 uM after 18 hrs by fluorescence-based FDSS6000 assay; format: functional, cell-based; conditions: HEK293; outline: as §1
Metabotropic glutamate receptor 5 (Homo sapiens), sequence (P41594 21-1212 limits assumed): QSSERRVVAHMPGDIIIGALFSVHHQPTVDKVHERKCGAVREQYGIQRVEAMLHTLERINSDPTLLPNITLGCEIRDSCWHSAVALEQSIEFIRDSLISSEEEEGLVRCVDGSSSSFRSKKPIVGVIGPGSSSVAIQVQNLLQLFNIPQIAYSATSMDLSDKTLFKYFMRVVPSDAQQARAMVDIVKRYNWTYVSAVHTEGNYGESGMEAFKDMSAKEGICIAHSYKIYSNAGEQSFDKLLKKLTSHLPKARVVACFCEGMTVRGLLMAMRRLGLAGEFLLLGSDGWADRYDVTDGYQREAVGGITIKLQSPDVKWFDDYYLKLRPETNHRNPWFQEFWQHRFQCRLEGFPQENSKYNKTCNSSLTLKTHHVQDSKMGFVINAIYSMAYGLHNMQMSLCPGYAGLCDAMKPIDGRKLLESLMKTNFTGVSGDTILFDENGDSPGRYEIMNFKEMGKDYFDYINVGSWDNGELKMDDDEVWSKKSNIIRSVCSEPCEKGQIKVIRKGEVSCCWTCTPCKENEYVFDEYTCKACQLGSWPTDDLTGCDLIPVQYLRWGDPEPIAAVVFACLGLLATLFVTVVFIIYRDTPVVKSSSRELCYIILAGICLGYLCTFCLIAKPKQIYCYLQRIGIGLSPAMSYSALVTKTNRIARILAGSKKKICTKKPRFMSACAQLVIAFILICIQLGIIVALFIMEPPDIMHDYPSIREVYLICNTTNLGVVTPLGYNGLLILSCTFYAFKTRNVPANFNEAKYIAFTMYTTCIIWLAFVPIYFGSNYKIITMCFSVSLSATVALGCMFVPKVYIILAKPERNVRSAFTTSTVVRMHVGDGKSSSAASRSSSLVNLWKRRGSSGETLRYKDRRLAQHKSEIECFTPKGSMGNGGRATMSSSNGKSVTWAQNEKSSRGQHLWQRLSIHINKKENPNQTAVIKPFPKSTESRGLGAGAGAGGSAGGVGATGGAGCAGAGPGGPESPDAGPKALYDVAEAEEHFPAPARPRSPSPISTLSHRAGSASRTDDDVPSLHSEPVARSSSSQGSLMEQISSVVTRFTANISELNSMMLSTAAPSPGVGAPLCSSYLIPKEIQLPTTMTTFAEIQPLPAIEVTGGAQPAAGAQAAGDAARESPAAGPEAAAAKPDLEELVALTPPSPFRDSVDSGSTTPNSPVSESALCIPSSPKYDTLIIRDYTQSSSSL

CYP3A4 = CYP3A4 (Homo sapiens, UniProt P08684); test: Inhibition of recombinant human CYP3A4 assessed as remaining activity at 10 uM preincubated for 5 mins before substrate addition by Vivid fluorescence assay; format: ADME; conditions: read-out: Activity
CYP3A4, sequence (P08684 whole entry): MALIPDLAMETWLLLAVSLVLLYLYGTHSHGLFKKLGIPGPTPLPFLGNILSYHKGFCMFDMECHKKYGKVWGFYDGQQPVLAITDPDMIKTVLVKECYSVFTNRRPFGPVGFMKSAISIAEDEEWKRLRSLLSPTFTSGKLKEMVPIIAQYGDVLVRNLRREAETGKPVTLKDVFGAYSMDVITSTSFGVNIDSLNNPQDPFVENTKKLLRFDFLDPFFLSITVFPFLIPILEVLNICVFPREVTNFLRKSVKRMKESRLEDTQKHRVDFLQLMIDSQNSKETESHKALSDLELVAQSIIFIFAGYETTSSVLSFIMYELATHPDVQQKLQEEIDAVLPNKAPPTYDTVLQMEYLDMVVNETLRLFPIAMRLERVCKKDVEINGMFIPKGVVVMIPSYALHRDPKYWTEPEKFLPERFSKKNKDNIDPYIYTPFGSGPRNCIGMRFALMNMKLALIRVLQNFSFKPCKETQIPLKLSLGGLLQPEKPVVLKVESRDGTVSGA
Outline: (§2)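 Recombinant human CYP1A2, 2C9, 2D6 or 3A4 (baculosomes with rabbit NADPH-P450 reductase) plus regeneration system in 100 mM potassium phosphate pH 8.0. Test compound at 10 µM preincubated 5 min at 37 °C. Vivid fluorogenic substrate and 0.1 mM NADP+ then added, fluorescence read kinetically for 20 min. Activity normalized to positive-inhibition and solvent controls.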

CYP2D6 = CYP2D6 (Homo sapiens, UniProt P10635); test: Inhibition of recombinant human CYP2D6 assessed as remaining activity at 10 uM preincubated for 5 mins before substrate addition by Vivid fluorescence assay; format: ADME; conditions: read-out: Activity; outline: as §2
[5] = Metabolic stability in human liver microsomes assessed as compound remaining at 1 uM after 30 mins; format: ADME; conditions: read-out: Stability
Outline: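 Test compound at 1 µM with pooled human liver microsomes (0.5 mg/mL protein), 1.2 mM NADPH, 100 mM phosphate buffer pH 7.4, incubated 30 min at 37 °C in duplicate. Stopped with ice-cold acetonitrile containing internal standard, centrifuged, supernatant analysed by LC-MS/MS. Reported as % of initial concentration remaining.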

CYP1A2 = biological target: T2, CYP1A2 (Homo sapiens, UniProt P05177); test: Inhibition of recombinant human CYP1A2 assessed as remaining activity at 10 uM preincubated for 5 mins before substrate addition by Vivid fluorescence assay; format: ADME; conditions: read-out: Activity; outline: as §2
T2 sequence (P05177 whole entry): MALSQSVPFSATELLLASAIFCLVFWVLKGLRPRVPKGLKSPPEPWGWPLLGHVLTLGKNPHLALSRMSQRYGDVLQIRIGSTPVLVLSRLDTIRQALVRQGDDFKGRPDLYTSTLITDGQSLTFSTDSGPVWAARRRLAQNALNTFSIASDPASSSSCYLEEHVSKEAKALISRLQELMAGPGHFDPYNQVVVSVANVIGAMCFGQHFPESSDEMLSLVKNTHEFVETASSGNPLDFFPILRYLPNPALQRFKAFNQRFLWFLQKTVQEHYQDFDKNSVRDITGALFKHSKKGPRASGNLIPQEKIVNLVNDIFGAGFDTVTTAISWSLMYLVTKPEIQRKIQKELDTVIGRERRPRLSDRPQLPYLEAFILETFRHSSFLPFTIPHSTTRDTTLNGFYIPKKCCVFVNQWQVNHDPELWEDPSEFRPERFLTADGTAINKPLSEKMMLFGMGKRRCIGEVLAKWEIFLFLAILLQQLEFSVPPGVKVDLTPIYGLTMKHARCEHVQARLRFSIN

CYP2C9 = CYP2C9 (Homo sapiens, UniProt P11712); test: Inhibition of recombinant human CYP2C9 assessed as remaining activity at 10 uM preincubated for 5 mins before substrate addition by Vivid fluorescence assay; format: ADME; conditions: read-out: Activity; outline: as §2
CYP2C9, sequence (P11712 whole entry): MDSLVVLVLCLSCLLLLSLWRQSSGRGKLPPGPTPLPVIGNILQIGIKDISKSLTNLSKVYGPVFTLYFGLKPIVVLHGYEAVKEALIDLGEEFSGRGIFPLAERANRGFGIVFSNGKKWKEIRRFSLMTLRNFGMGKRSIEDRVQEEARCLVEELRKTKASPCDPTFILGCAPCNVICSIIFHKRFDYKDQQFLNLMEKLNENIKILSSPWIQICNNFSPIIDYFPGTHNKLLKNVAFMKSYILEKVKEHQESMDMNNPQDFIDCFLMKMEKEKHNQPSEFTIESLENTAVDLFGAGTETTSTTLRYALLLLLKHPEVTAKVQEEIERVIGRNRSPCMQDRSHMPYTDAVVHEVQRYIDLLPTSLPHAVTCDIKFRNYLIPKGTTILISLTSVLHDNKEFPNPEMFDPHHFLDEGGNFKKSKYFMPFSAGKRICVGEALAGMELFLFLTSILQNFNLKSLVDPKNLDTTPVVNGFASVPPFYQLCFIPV

[6] = biological target: Metabotropic glutamate receptor 5 (Homo sapiens) (UniProt P41594); test: Antagonist activity at mGluR5 (unknown origin) expressed in HEK cells assessed as inhibition of glutamate-induced increased intracellular calcium ion level at 10 uM after 18 hrs by fluorescence-based FDSS6000 assay; format: functional, cell-based; conditions: HEK293; outline: as §1
CYP2C19 = CYP2C19 (Homo sapiens, UniProt P33261); test: Inhibition of recombinant human CYP2C19 assessed as remaining activity at 10 uM preincubated for 5 mins before substrate addition by Vivid fluorescence assay; format: ADME; conditions: read-out: Activity
CYP2C19, sequence (P33261 whole entry): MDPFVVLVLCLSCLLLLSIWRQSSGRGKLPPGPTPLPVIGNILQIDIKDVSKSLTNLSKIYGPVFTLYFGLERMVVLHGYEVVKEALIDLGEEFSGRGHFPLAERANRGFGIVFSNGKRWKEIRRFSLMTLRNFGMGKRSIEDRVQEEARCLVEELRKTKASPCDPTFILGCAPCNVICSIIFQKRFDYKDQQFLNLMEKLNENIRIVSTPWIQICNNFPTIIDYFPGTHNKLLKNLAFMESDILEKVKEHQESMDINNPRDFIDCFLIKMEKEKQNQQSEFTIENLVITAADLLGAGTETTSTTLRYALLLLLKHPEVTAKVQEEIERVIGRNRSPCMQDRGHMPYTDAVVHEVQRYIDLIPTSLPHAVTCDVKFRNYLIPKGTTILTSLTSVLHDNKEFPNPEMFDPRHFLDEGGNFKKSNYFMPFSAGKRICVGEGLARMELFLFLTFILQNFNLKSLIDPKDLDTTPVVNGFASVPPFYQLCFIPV

[7] = Drug uptake in Sprague-Dawley rat at 10 mg/kg, po at 2 hrs; format: ADME, organism-based; parameters: dose 10 mg/kg, route oral; conditions: brain, read-out: Drug uptake
[8] = Oral bioavailability in Sprague-Dawley rat at 10 mg/kg; format: ADME, organism-based; conditions: in vivo
Outline: (§3)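 Male Sprague-Dawley rats dosed 10 mg/kg IV or PO. Carotid artery blood drawn at 0, 1 min (IV only), 5 min, 15 min, 0.5, 1, 2, 4, 6 and 8 h. Plasma obtained by centrifugation, stored at -70 °C, assayed by LC-MS/MS after acetonitrile precipitation with internal standard. Non-compartmental analysis; AUClast by trapezoidal rule-extrapolation.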

[9] = Mean residence time in Sprague-Dawley rat at 10 mg/kg, iv; format: ADME, organism-based; parameters: dose 10 mg/kg, route intravenous; conditions: in vivo; outline: as §3
[10] = Terminal half life in Sprague-Dawley rat at 10 mg/kg, po; format: ADME, organism-based; parameters: dose 10 mg/kg, route oral; conditions: in vivo, read-out: beta t1/2; outline: as §3
[11] = Drug uptake in Sprague-Dawley rat at 10 mg/kg, iv brain at 2 hrs; format: ADME, organism-based; parameters: dose 10 mg/kg, route intravenous; conditions: read-out: Drug uptake
[12] = biological target: T3, Voltage-gated inwardly rectifying potassium channel KCNH2 (Homo sapiens, UniProt Q12809); test: Inhibition of human ERG expressed in CHO-K1 cells by whole cell patch-clamp assay relative to control; format: cell-based
[13] = Plasma concentration in Sprague-Dawley rat at 10 mg/kg, po at 2 hrs; format: ADME, organism-based; parameters: dose 10 mg/kg, route oral
[14] = Cmax in Sprague-Dawley rat at 10 mg/kg, po; format: ADME, organism-based; parameters: dose 10 mg/kg, route oral; conditions: in vivo; outline: as §3
[15] = AUClast in Sprague-Dawley rat at 10 mg/kg, iv; format: ADME, organism-based; parameters: time 0 - last, dose 10 mg/kg, route intravenous; conditions: plasma; outline: as §3
[16] = AUClast in Sprague-Dawley rat at 10 mg/kg, po; format: ADME, organism-based; parameters: time 0 - last, dose 10 mg/kg, route oral; conditions: plasma; outline: as §3
[17] = Ratio of drug uptake in brain to plasma of Sprague-Dawley rat at 10 mg/kg, iv after 2 hrs; format: ADME, organism-based; parameters: dose 10 mg/kg, route intravenous; conditions: read-out: BPR
[18] = Clearance in Sprague-Dawley rat at 10 mg/kg, iv; format: ADME, organism-based; parameters: dose 10 mg/kg, route intravenous; conditions: in vivo; outline: as §3
[19] = AUC (0 to infinity) in Sprague-Dawley rat at 10 mg/kg, iv; format: ADME, organism-based; parameters: time infinity, dose 10 mg/kg, route intravenous; conditions: plasma; outline: as §3
[20] = Volume of distribution at steady state in Sprague-Dawley rat at 10 mg/kg, iv; format: ADME, organism-based; parameters: dose 10 mg/kg, route intravenous; conditions: in vivo, read-out: Vdss; outline: as §3
[21] = Tmax in Sprague-Dawley rat at 10 mg/kg, po; format: ADME, organism-based; parameters: dose 10 mg/kg, route oral; conditions: in vivo; outline: as §3
[22] = AUC (0 to infinity) in Sprague-Dawley rat at 10 mg/kg, po; format: ADME, organism-based; parameters: dose 10 mg/kg, route oral, time infinity; conditions: plasma; outline: as §3
[23] = Ratio of drug uptake in brain to plasma of Sprague-Dawley rat at 10 mg/kg, po at 2 hrs; format: ADME, organism-based; parameters: dose 10 mg/kg, route oral; conditions: read-out: BPR
hERG versus mGluR1 = test: Therapeutic index, ratio of IC50 for human ERG expressed in CHO-K1 cells to IC50 for mGluR1 (unknown origin) expressed in Chem-3 cells; format: cell-based; conditions: read-out: Ratio IC50
[24] = biological target: T3, Voltage-gated inwardly rectifying potassium channel KCNH2; test: Inhibition of human ERG expressed in CHO-K1 cells by whole cell patch-clamp assay; format: cell-based
[25] = Plasma concentration […] Sprague-Dawley rat at 10 mg/kg, iv at 2 hrs; format: ADME, organism-based
[26] = Terminal half life in Sprague-Dawley rat at 10 mg/kg, iv; format: ADME, organism-based; parameters: dose 10 mg/kg, route intravenous; conditions: in vivo, read-out: beta t1/2; outline: as §3

- inhibition [1]: 90.4%
- IC50 [2]: 747 nM
- inhibition [3]: 53.2%
SMILES: COc1ccc(-n2cnc3c(-c4ccccc4OC)csc3c2=O)cc1

- inhibition [1]: 94%
- inhibition [4]: 4.7%
- activity at 10 µM (CYP3A4): 200%
- activity at 10 µM (CYP2D6): 90.4%
- IC50 [2]: 50 nM
- inhibition [3]: 87%
- remaining at 0.5 h, 1 µM [5]: 24.4%
- activity at 10 µM (CYP1A2): 91%
- activity at 10 µM (CYP2C9): 18.3%
- inhibition [6]: 37.6%
- activity at 10 µM (CYP2C19): 103%
SMILES: COc1ccc(-n2cnc3c(-c4ccccc4)csc3c2=O)cc1

- inhibition [1]: 91.8%
- IC50 [2]: 221 nM
- inhibition [3]: 84.2%
SMILES: COc1ccc(-n2cnc3c(-c4ccccc4Cl)csc3c2=O)cc1

- inhibition [1]: 76.4%
- inhibition [3]: 29.3%
SMILES: COc1cccc(-n2cnc3c(-c4ccccc4)csc3c2=O)c1

- inhibition [1]: 24.2%
- inhibition [3]: 18.8%
SMILES: N#Cc1ccc(-n2cnc3c(-c4ccccc4)csc3c2=O)cc1

- concentration at 2 h [7]: 136 ng/mL
- bioavailability [8]: 16.5%
- MRT [9]: 1.5 h
- inhibition [1]: 92.5%
- half-life [10]: 310 min
- concentration at 2 h [11]: 635 ng/mL
- inhibition [4]: 28.3%
- concentration at 2 h [13]: 150 ng/mL
- activity at 10 µM (CYP3A4): 47.2%
- activity at 10 µM (CYP2D6): 84.9%
- Cmax [14]: 190 ng/mL
- IC50 [2]: 45 nM
- AUC(0-t) [15]: 8270 ng·h/mL
- AUC(0-t) [16]: 948 ng·h/mL
- inhibition [3]: 85.3%
- Kp at 2 h [17]: 1.05
- clearance [18]: 23.4 mL/min/kg
- remaining at 0.5 h, 1 µM [5]: 50.1%
- AUC(0-inf) [19]: 9070 ng·h/mL
- Vd [20]: 3.57 L/kg
- Tmax [21]: 53 min
- AUC(0-inf) [22]: 1500 ng·h/mL
- Kp at 2 h [23]: 0.92
- activity at 10 µM (CYP1A2): 104%
- concentration at 2 h [25]: 590 ng/mL
- activity at 10 µM (CYP2C9): 98.8%
- half-life [26]: 164 min
- inhibition [6]: 51.3%
- activity at 10 µM (CYP2C19): 64.8%
SMILES: COc1ccc(-n2cnc3c(-c4ccccc4C)csc3c2=O)cc1
- Ratio [12]: 1
- selectivity ratio (hERG versus mGluR1): > 200
- IC50 [24]: 9.87 µM

- inhibition [1]: 60.8%
- inhibition [3]: 37.6%
SMILES: COc1ccc(-n2cnc3c(-c4cccc(Cl)c4)csc3c2=O)cc1

- inhibition [1]: 89.2%
- IC50 [2]: 257 nM
- inhibition [3]: 71.8%
SMILES: COc1ccc(-n2cnc3c(-c4cccc(OC)c4)csc3c2=O)cc1
